Assay results pooled from the literature.
Effect on: cell growth or viability

SMILES	cell line	assay	conditions	measurement	result
CC(C)(C)CC(C)(C)Nc1c(-c2ccccc2)nc2ncccn12	MCF7	MTT	25 µM, 48 h	viability	44.9%
O=[N+]([O-])c1ccc(-c2nc3cc(F)ccc3[nH]2)o1	HEp-2	resazurin	72 h	CC50	3.1 µM
CC(=O)OC1c2c(ccc3ccc(=O)oc23)OC(C)(C)C1OC(=O)C(C)(O)C(C)O (stereo not drawn)	HEp-2	WST-1		IC50	11.3 µM
O=[N+]([O-])c1ccc(-c2nc3cccc(O)c3[nH]2)o1	HEp-2	resazurin	72 h	CC50	31.6 µM
OC[C@@H]1[C@@H](O)[C@H](O)[C@@H](O)CN1CC/C=C/CCOc1cc(F)ccc1F	MDBK	MTT		CC50	> 500 µM
c1cc(CN2CCCNCCNCCCNCC2)ccc1CN1CCCNCCNCCCNCC1	TZM-bl			CC50	> 1 µM
C[C@@H]1O[C@@H](OC[C@H]2O[C@@H](Oc3c(-c4ccc(O)c(O)c4)oc4cc(O)cc(O)c4c3=O)[C@H](O)[C@@H](O)[C@@H]2O)[C@H](O)[C@H](O)[C@H]1O	TZM-bl	MTT	48 h	CC50	> 250 µg/mL
C=C1C(=O)O[C@H]2[C@H]1CC/C(C)=C/CC[C@@]1(C)O[C@@H]21	THP-1	ATP luminescence	17 h	IC50	8.89 µM
Cc1nc(C(CN)NC(=O)C(=O)Nc2ccc3c(c2)OCO3)sc1CO (stereo not drawn)	TZM-bl	MTS	72 h	CC50	≥ 750 µM
CCCCCCCCCCCCCCCCOP(=O)([O-])OCC[N+](C)(C)C	THP-1		72 h	CC50	> 40 µM
C[C@@H]1[C@H](O)[C@@H](C)/C=C/C=C/C=C/C=C/C=C/C=C/C=C/[C@H](O[C@@H]2O[C@H](C)[C@@H](O)[C@H](N)[C@@H]2O)C[C@@H]2O[C@](O)(C[C@@H](O)C[C@@H](O)[C@H](O)CC[C@@H](O)C[C@@H](O)CC(=O)O[C@H]1C)C[C@H](O)[C@H]2C(=O)O	THP-1	MTT	72 h	CC50	3.6 µM
CC1(C)CC[C@]2(C)CC[C@]3(C)[C@H]4CC=C5[C@@H](CC[C@H](O)C5(C)C)[C@]4(C)CC[C@@]3(C)[C@@H]2C1	HEp-2	WST-1		IC50	48.1 µM
C=C(C)[C@@H]1CC[C@]2(C(=O)O)CC[C@]3(C)[C@H](CC[C@@H]4[C@@]5(C)CC[C@H](O)C(C)(C)[C@@H]5CC[C@]43C)[C@@H]12	WS1		48 h	IC50	36 µM
CC(=O)O[C@@H]1c2c(ccc3ccc(=O)oc23)OC(C)(C)[C@@H]1OC(=O)C1(C)OC1C (stereo partly drawn)	MCF7	WST-1		IC50	25.1 µM
C=C(C)[C@H](CCC(C)(C)O)Cc1c(O)cc(OC)c2c1O[C@H](c1ccc(O)cc1O)CC2=O	MCF7	MTT	48 h	IC50	> 100 µM
